# WT yeast gro inh = growth inhibition of WT strain, primary screen, mitochondrial fusion inhibitor project, WT and mutant strains, chemical genetic; mitochondrial fusion phenotypic screen; inhibition, % at 10 µM; 190,000 tested, 2.1% active; AID 1362, 2008; in the data active = inhibition above about 58%; tested in S. cerevisiae
# ROMK mod = ROMK potassium channel modulators, primary screen, cell-based, thallium flux, MLSMR library | Tet-inducible ROMK, thallium flux fluorescence; actives lie on both sides | AID 1918, 2009 | ATP-sensitive inward rectifier potassium channel 1 (Homo sapiens), P48048 | B-score at 10 µM | 130,000 tested, 2% active;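 active = signal ratio slope over the read window, or its plate-corrected B-score, at least 3 SD from the plate mean, either direction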;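 note: B-score of the F/F0 ratio slope over 7 to 12 s after thallium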
# Target sequence (P48048 whole entry, looked up): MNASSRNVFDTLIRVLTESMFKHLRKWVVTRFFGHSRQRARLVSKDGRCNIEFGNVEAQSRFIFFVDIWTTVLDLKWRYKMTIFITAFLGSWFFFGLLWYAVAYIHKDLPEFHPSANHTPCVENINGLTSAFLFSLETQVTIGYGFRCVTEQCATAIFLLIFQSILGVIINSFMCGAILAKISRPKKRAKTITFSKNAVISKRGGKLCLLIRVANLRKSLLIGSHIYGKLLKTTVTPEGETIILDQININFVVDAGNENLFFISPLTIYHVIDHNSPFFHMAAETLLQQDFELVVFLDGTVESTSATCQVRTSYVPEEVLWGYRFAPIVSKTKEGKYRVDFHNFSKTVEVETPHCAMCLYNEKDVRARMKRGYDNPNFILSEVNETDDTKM
# KCC2 mod = KCC2 cotransporter modulators, thallium flux, primary screen, cell-based, HEK293 KCC2, FluoZin-2 fluorescence, MLSMR | Solute carrier family 12 member 5 (Homo sapiens), Q9H2X9 | AID 1456, 2008 | B-score of Tl+ flux slope (higher = more flux/activation; lower = inhibition) at 10 µM | KCC2 cells, thallium flux FluoZin-2 fluorescence | 190,000 tested, 2.2% active;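 active = thallium flux slope and its plate-corrected score both differing from the plate sample mean at a set confidence after two filtering rounds, in either direction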;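 note: slope of fluorescence scaled to starting intensity during 10 to 20 s after thallium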
# 14-3-3 Bad inh = inhibitors of 14-3-3 zeta/Bad binding, primary screen, biochemical, TR-FRET, bovine 14-3-3 zeta. 14-3-3 protein zeta/delta (Bos taurus), P63103. TR-FRET 14-3-3zeta/Dy647-pBad peptide displacement, 1 h. inhibition, % at 21.7 µM. 220,000 tested, 0.71% active. AID 781, 2007;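 active = inhibition above about 70%, limit read from the data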
# Target sequence (P63103 whole entry, looked up): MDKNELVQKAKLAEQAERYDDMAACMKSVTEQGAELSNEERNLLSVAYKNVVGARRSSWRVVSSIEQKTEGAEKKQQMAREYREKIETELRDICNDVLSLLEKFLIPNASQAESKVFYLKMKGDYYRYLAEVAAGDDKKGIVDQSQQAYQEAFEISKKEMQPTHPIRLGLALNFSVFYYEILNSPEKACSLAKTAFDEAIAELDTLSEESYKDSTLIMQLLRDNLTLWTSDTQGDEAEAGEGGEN
# NCF1 inh = p47phox/p22phox peptide binding inhibitors, primary screen, biochemical, uHTS, NADPH oxidase regulatory subunit; fluorescence polarization, 2 h; 220,000 tested, 0.53% active; inhibition, % at 24.7 µM; AID 1274, 2008; Neutrophil cytosol factor 1 (Homo sapiens), P14598;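 active = inhibition above about 30%, limit read from the data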
# RBBP9 inhibitor = human RBBP9 inhibitors, primary screen, biochemical, fluorescence polarization, FP-Rh probe, HTS; inhibition, % at 7.94 µM; AID 1515, 2009; recombinant RBBP9; 220,000 tested, 0.2% active; Serine hydrolase RBBP9 (Homo sapiens), O75884;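 active = inhibition above the campaign mean of all tested compounds plus 3 SD, cut at about 14% in these data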
#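 System: RBBP9 protein / Buffer or medium: Tris/NaCl buffer pH 8.0 with 0.1% Pluronic / Probe or stimulus: Serine-hydrolase probe FP-Rh, 375 nM pre-mixing / Dosing: 7.94 µM single dose, 0.794% DMSO / Times: enzyme-compound preincubation 30 min, then probe labeling 45 min, 25 °C / Technique: fluorescence polarization (mP), excitation 525 nm, emission 598 nm / Replication: singlicate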
# KCC2 sec1 = KCC2 modulators in sodium-free buffer, confirmation, cell-based, HEK293 KCC2, thallium flux, secondary assay; shares compounds with KCC2 mod; FluoZin2 fluorescence; active compounds read high; 3,700 tested, 15% active; normalised thallium flux (F/F0 slope) at 10 µM;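 active = thallium flux slope above the same plate's solvent-only control mean plus 3 SD; inconclusive = the two replicate wells disagree; inactive = no significant difference from solvent-only control wells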
# KCC2 bumet counter = thallium flux persisting under bumetanide in KCC2 cells, confirmation, counter-screen for KCC2 modulator project, cell-based, HEK293 KCC2, FluoZin2, secondary assay 3 | shares compounds with KCC2 mod | HEK293-KCC2 + bumetanide/ouabain; active compounds read high | normalized thallium flux at 10 µM | 3,700 tested, 49% active;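 active = thallium entry rate above the same plate's blocked-transporter control wells by more than 3 SD; inconclusive = the two repeat wells disagree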;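 note: raw slope of fluorescence over initial fluorescence between 10 and 20 s after thallium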
# KCC2 secondary2 = KCC2 modulators without ouabain present, confirmation, cell-based, HEK293 KCC2, thallium flux, FluoZin2, secondary assay 2 | shares compounds with KCC2 mod | thallium flux FluoZin2 fluorescence; actives lie on both sides; F/F0 rise rate, 10–20 s post-thallium | normalized thallium flux at 10 µM | 3,700 tested, 23% active;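 active = thallium flux slope more than 3 SD above or below the plate's solvent-only control mean, mostly below; inconclusive = the two repeat wells disagreed; inactive = no significant shift from solvent-only controls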
# HEK293 Tl flux = thallium flux modulation in parental HEK cells, confirmation, counter-screen for KCC2 modulator project, cell-based, counterscreen 1 | shares compounds with KCC2 mod | HEK293 parental cells, thallium flux FluoZin2, ouabain; baseline-ratio fluorescence slope, 10–20 s after thallium | thallium flux rate (normalised fluorescence) at 10 µM | 3,700 tested, 46% active;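 active = thallium flux rate significantly above the same plate's solvent-only control wells, beyond their mean plus 3 SD; inconclusive = the two replicate wells gave conflicting results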
# KCC2 ouabain = KCC2 inhibitors and activators, ouabain retest, confirmation, HEK-KCC2 cells; AID 1717, 2009; shares compounds with KCC2 mod; HEK293-KCC2, thallium flux FluoZin2 fluorescence; bidirectional: low = inhibitor, high = activator; raw Tl+ flux slope (below DMSO = inhibition, above = activation) at 10 µM; 3,700 tested, 48% active;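 active = thallium flux slope beyond 3 SD from same-plate DMSO control mean in most replicates, usually higher, sometimes lower; inconclusive = repeat tests gave conflicting results; inactive = no significant difference from controls in most replicates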;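 note: slope of initial-normalized fluorescence between seconds 10 and 20 after thallium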
# HEK counter2 = native HEK Tl+ uptake effects, second counter-screen – HEK cells, counterscreen 2, counter-screen for KCC2 modulator project, confirmation. shares compounds with KCC2 mod. HEK293 parental, thallium flux FluoZin-2 fluorescence slope. thallium flux slope at 10 µM. 3,700 tested, 33% active. AID 1718, 2009;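 active = thallium flux slope above the same plate's solvent-control mean plus 3 SD in both duplicate wells; inconclusive = duplicate wells that disagreed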;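 note: run without ouabain in cells lacking the KCC2 cotransporter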
# A number is an active result; n = inactive; u = inconclusive; x = no result shown. Sampled rows, rich in hits. Any-hit rate of the full collection: about 5.8%.
SMILES,WT yeast gro inh,ROMK mod,KCC2 mod,14-3-3 Bad inh,NCF1 inh,RBBP9 inhibitor,KCC2 sec1,KCC2 bumet counter,KCC2 secondary2,HEK293 Tl flux,KCC2 ouabain,HEK counter2
CN(N)c1ccc2c(C(F)(F)F)cc(C(F)(F)F)nc2n1,n,n,n,n,n,n,x,x,x,x,x,x
O=C1CC(c2nc3ccccc3[nH]2)CN1Cc1ccccc1 (stereo unspecified),n,x,-3.43,n,n,n,0.0117,u,n,n,n,n
CCC(=O)Nc1ccc2c(c1)ncn2-c1ccc(C)cc1,n,n,n,n,n,n,x,x,x,x,x,x
CCOc1cc(/C=C(/C#N)c2ccc(F)cc2)ccc1OCc1ccc(C(=O)O)o1,n,n,-4.91,n,n,n,n,n,0.0237,0.00547,0.0123,u
FC(F)(F)c1ccccc1NC(=S)N/N=C1\CC2CC=CC12 (stereo unspecified),n,n,13,n,n,n,u,0.037,0.04,0.02,0.029,0.023
O=C(NC1CCCCC1)C(=S)NCc1ccccc1,n,n,n,n,n,n,x,x,x,x,x,x
O=C1c2oc3ccc(F)cc3c(=O)c2C(c2ccc(F)cc2)N1CCCN1CCOCC1 (stereo unspecified),n,x,n,x,x,n,x,x,x,x,x,x
CCc1ccc(CN(C)CC(=O)Nc2sccc2C#N)cc1,n,n,n,n,n,n,x,x,x,x,x,x
CCc1ccc(S(=O)(=O)NC(=S)NC2CCCCC2)cc1,n,n,32.3,n,n,n,0.0256,0.0712,u,0.0503,0.0599,0.0176
O=C(CC(Cc1ccccc1)c1ccco1)NC1CCCCC1 (stereo unspecified),n,x,x,n,n,n,n,n,0.028,n,0.013,n
CCOC(=O)c1[nH]c2c(c1C)C(=O)CC(c1ccc(OC)c(OC)c1)C2 (stereo unspecified),n,n,n,n,n,n,x,x,x,x,x,x
CCN=c1scc(C)n1/N=C/c1cc(Br)c(O)c(Br)c1,n,n,n,n,n,n,x,x,x,x,x,x
O=S(=O)(CCOc1ccccc1)c1nc2ccccc2[nH]1,n,x,x,n,n,n,n,n,n,n,n,n
Cn1cccc1/C=N/NC(=O)c1cccnc1,n,n,2.98,n,n,n,n,n,n,n,n,n
CCC1CCCCN1C(=O)c1c[nH]c2ccc(S(=O)(=O)N(C)c3ccc(Cl)cc3)cc2c1=O (stereo unspecified),n,n,x,n,n,n,n,u,u,n,n,n
Cc1cc2nc(-c3ccc(SCc4ccc(C(=O)O)cc4)nc3)[nH]c2cc1C,n,x,-4,n,n,n,n,n,n,u,0.014,n
CCn1cc(C(=O)NCC(=O)OC)c2cc(OC)c(OC)cc2c1=O,n,x,n,n,n,n,x,x,x,x,x,x
COc1ccc(C2NC(=O)c3sc4nc(C)c(C(C)=O)c(-c5ccc(Cl)cc5)c4c3N2)cc1 (stereo unspecified),n,n,n,n,n,n,x,x,x,x,x,x
N=C(SC1CC(=O)N(c2ccc(F)cc2)C1=O)N1N=C(c2ccccc2)CC1c1ccccc1 (stereo unspecified),n,n,n,n,n,n,x,x,x,x,x,x
CCC(=Nc1ccc(Cc2ccncc2)cc1)c1c(O)n(C)c(=O)n(C)c1=O,n,n,-3.25,n,n,n,n,u,0.0239,n,u,n
CC(C)N1C(=O)C2C(C(=O)NCc3ccccc3)C3C=CC2(O3)C1C(=O)NC(C)(C)C (stereo unspecified),n,x,2.8,n,n,n,n,n,n,n,n,n
O=c1c2cc(N3CCOCC3)ccc2[nH]c(=S)n1CCCN1CCCC1,n,x,n,n,n,n,x,x,x,x,x,x
O=C(NC(=S)NCCC1=CCCCC1)c1ccccc1Br,64,n,46,n,n,n,u,0.041,0.048,0.039,0.043,0.025
CCSc1nc(C)nc2sc(C)c(C)c12,x,x,x,n,n,n,x,x,x,x,x,x
OCCCn1c(-c2ccccc2)n[nH]c1=S,n,x,n,n,n,n,x,x,x,x,x,x
SMILES,WT yeast gro inh,ROMK mod,KCC2 mod,14-3-3 Bad inh,NCF1 inh,RBBP9 inhibitor,KCC2 sec1,KCC2 bumet counter,KCC2 secondary2,HEK293 Tl flux,KCC2 ouabain,HEK counter2
O=C(NC1CC1)c1cc2c(s1)-c1ccccc1OC2,n,x,x,n,n,n,n,n,n,n,0.017,n
C/C(=N/NC(=O)c1ccc2c(c1)OCO2)c1ccc(Br)s1,n,n,6.3,n,n,n,n,0.015,n,u,u,u
CCOC(=O)c1sc(-c2ccc(Cl)cc2Cl)nc1O,x,x,9.2,n,n,n,n,0.02,n,0.017,0.026,0.013
CCOC(=O)c1[nH]c2ccc(Br)cc2c1NC(=O)CCN1CCC(C(=O)OCC)CC1,n,n,n,n,n,n,n,n,u,n,n,n
Cc1ccc(NC(=S)N(C)Cc2cn(C)c3ccccc23)cc1,n,n,n,n,n,n,x,x,x,x,x,x
O=C(N/N=C/c1ccc[nH]1)c1sc2ccccc2c1Cl,n,n,9.75,n,n,n,0.0138,0.0938,n,0.0238,0.0502,0.0111
CCOc1ccc(OCc2ccc(C(=O)N/N=C(\C)c3ccccn3)cc2)cc1,n,n,8.98,n,n,n,n,0.024,n,0.0294,0.0298,u

# Source: PubChem BioAssay (several laboratories)
